Screens from PubChem BioAssay.
An excerpt weighted towards active compounds, which were near 4.5% of everything screened.
MrgX1 antagonist: antagonists of human MrgX1 receptor, primary screen, HEK293 cells, Fluo-4 calcium flux; AID 588676, 2011; hit rate 1.3% among 310,000; B-score at 10 µM; BAM8-22 antagonism; stronger effect = lower value;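 active = calcium-response B-score plate-corrected more than 3 library SD below zero, starting fluorescence within 5 deviations, no agonist response on first addition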;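 note: peak minus trough fluorescence over baseline after final BAM8-22 challenge near maximal dose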
Target sequence (Q96LB2 whole entry, looked up): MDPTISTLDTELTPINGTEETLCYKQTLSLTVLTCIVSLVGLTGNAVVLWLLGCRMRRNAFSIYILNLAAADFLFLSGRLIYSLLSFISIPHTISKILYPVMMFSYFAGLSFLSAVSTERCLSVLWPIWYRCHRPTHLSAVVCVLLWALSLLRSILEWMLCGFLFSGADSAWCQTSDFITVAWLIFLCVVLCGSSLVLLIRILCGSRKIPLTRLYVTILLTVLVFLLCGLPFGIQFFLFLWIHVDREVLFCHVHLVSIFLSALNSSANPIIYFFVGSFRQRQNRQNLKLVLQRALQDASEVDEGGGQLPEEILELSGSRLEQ
MrgX1 allo act: positive allosteric modulators of MrgX1, primary screen, HEK293 cells, Fluo-4 calcium flux; hit rate 0.63% among 310,000; FDSS; stronger effect = higher value; B-score at 10 µM; Mas-related G-protein coupled receptor member X1 (Homo sapiens), Q96LB2; AID 588675, 2011;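 active = plate-corrected calcium response at least 3 library SD above typical, normal starting fluorescence, not activating the receptor alone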;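 note: compound read alongside a low EC10 to EC30 dose of BAM8-22 agonist; peak minus trough fluorescence over baseline measured at the second addition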
PHOSPHO1 inh: PubChem AID 1565; Phosphoethanolamine/phosphocholine phosphatase (Homo sapiens), Q8TCT1; hit rate 1.1% among 290,000; recombinant PHOSPHO1, absorbance phosphatase assay; inhibition, % at 13.3 µM; in the data active = inhibition above about 60%
MrgX1 ag: agonists of human MrgX1 receptor, primary screen, HEK293 cells, Fluo-4 calcium flux | Fluo-4 calcium fluorescence, agonist mode; stronger effect = higher value | B-score at 10 µM | hit rate 0.44% among 310,000 | AID 588627, 2011;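 active = calcium response B-score plate-corrected fluorescence ratio at least 3 library SD, with starting fluorescence B-score inside 5 SD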
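Test system: HEK293 cells stably expressing human MrgX1 receptor; amount: 15,000 cells per well; doses: compound delivered in addition one of three; times: overnight plating before 1 h dye loading; detection: Fluo-4 NW calcium-flux fluorescence, kinetic read; read-out basis: B-scored fluorescence response ratio; controls: positive and negative controls per plate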
RGS4 inh: RGS4 inhibitors, primary screen, cell-based, HEK293 M3R inducible RGS4, calcium flux. Regulator of G-protein signaling 4 (Homo sapiens), P49798. Fluo-4 calcium flux; stronger effect = higher value; triggered by carbachol at its EC20. B-score at 10 µM. hit rate 0.45% among 310,000. AID 463165, 2010;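 active = B-score, a plate-corrected calcium signal, over three deviations above library mean, with baseline fluorescence within five deviations of library mean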;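 note: RGS4 expression induced by doxycycline in cells with stable M3 receptor; B-score is computed from the integrated fluorescence ratio over baseline after carbachol; higher B-score means a larger calcium signal and so more RGS4 inhibition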
RGS4 pot: RGS4 potentiators or activators, primary screen, cell-based, HEK293 M3R inducible RGS4, calcium flux. carbachol calcium flux Fluo4; stronger effect = lower value. B-score at 10 µM. hit rate 0.92% among 310,000;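 active = B-score of the integrated calcium signal more than 4 SD below the library mean, with starting fluorescence not abnormally high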;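 note: negative B-score means reduced calcium response which marks RGS4 activation or potentiation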
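Assay system: HEK293 FlpIn-TREx cells, stable M3R, doxycycline-inducible RGS4 / Probe or stimulus: carbachol, ECmax concentration / Times: overnight RGS4 induction, 30 min dye load 37 °C, 20 min compound RT / Signal: kinetic calcium fluorescence imaging with Fluo4-AM dye, 2 µM / Measure: Agonist-evoked peak-minus-minimum fluorescence over baseline, integrated ratio, B score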
Numbers without * were called inactive; i = inactive; x = not tested or not shown.

SMILES	MrgX1 antagonist	MrgX1 allo act	PHOSPHO1 inh	MrgX1 ag	RGS4 inh	RGS4 pot
CN(C)S(=O)(=O)c1cccc(NC(=O)CCc2nc3cc(S(=O)(=O)N4CCOCC4)ccc3n2C)c1	i	i	x	i	i	i
O=C(Nc1nnc(SCC(=O)N2CCCC2)s1)C1CC(=O)N(c2ccc(F)cc2)C1 (stereo not drawn)	i	i	2.8	i	i	i
COC(=O)C1=C(C)NC(C)=C(C(=O)OC)C1c1ccccc1[N+](=O)[O-]	i	i	-21.0	i	i	-8.5*
CC12COC3(C(=O)N4CCN(c5ccccn5)CC4)CC1CCC32C (stereo not drawn)	i	i	29.7	i	i	i
CCOP(=O)(OCC)C(NC(=O)Nc1ccc(C)c(Cl)c1)c1ccccc1 (stereo not drawn)	-7.84*	i	2.3	i	i	i
Cc1ccc2c(CN3CCCCC3)cc(=O)oc2c1C	i	i	x	i	i	i
CC1CCN(CC(=O)Nc2ccc(N3CCCCCC3)cc2)CC1	i	i	30.4	i	i	-6.99*
Cc1ccc(O)c(N=Cc2cc(Cc3ccccc3)cc([N+](=O)[O-])c2O)c1	x	x	48.4	x	i	-7.2*
O=C(Nc1cccc(-c2nc3ccccc3s2)c1)c1cc(-n2cnnc2)ccc1Cl	i	i	13.5	i	i	-8.27*
C/C(CCC(C)C)=N\Nc1cc(C)c2ccccc2n1	i	9.96*	21.0	i	i	i
Cc1ccc(CNC(=O)C2CCC(=O)N(Cc3ccccc3F)C2)s1 (stereo not drawn)	i	i	42.6	i	i	i
COC(=O)c1ccc(C(=O)OC)c(NC(=S)N2CCC(C(N)=O)CC2)c1	i	i	49.6	i	i	i
Cc1c(Br)c([N+](=O)[O-])nn1CC(=O)NCCc1c[nH]c2ccccc12	-5*	i	0.4	i	i	i
COC(=O)c1cc(NS(=O)(=O)c2ccc(Cl)c(N3C(=O)c4ccc(C(=O)O)cc4C3=O)c2)cc(C(=O)OC)c1	i	9.93*	24.8	i	i	i
CCC1=NN2C(=N)/C(=C\c3cccn3-c3cccc(Cl)c3)C(=O)N=C2S1	i	10.5*	35.8	i	i	i
Cc1cc(/C=C2/NC(=O)NC2=O)c(C)n1-c1ccncc1	i	6.75*	-34.6	i	i	i
CCOC(=O)c1c(C)[nH]c(C)c1C(=O)CSc1nnc(-c2ccncc2)n1C	i	i	81.4*	i	i	i
Cc1ccc2c(c1)/C(=N/OC(=O)c1ccc(F)cc1)CCS2	i	i	8.1	i	i	i
CCN(CC)CCN(Cc1cc2cc3c(cc2[nH]c1=O)OCO3)C(=S)NCCCOC	i	i	22.0	i	i	i
Nn1c(SCC(=O)Nc2ccccc2F)nnc1-c1cccnc1	i	i	68.8*	i	i	i
Cc1ccc(OCc2cc(C(=O)NC3CCc4ccccc43)no2)cn1 (stereo not drawn)	-4.72*	i	22.6	i	i	i
O=C1CN(C(=O)CSc2nnc(-c3ccccc3)n2Cc2ccc3c(c2)OCO3)c2ccccc2N1	i	i	69.3*	i	i	i
O=C(COC(=O)CN1C(=O)c2ccccc2C1=O)NC1CCCC1	i	i	38.6	i	i	i
CC1CN(C(=O)c2ccc(COCC(F)(F)F)o2)CC(C)O1 (stereo not drawn)	i	i	1.8	i	i	i
CCOc1cc2c(cc1/C=C/c1noc(C)c1[N+](=O)[O-])OC(C)C2 (stereo not drawn)	i	i	6.4	40.7*	i	i
Cc1ccc(Cl)cc1N1CCN(C(=O)CSc2nnc3n2C(C)(C)Cc2ccccc2-3)CC1	-9.5*	i	-1.2	i	i	-7.03*
CN(C)CCCN1c2ccccc2CCc2ccccc21	i	i	-3.8	i	x	x
CCCCOc1ccc(C(O)(CC)CCN2CCOCC2)cc1 (stereo not drawn)	-6.33*	i	-4.4	i	i	i
C=CCOC(=O)C1=C(C)NC(SCC(=O)Nc2nccs2)=C(C#N)C1c1cccs1 (stereo not drawn)	i	i	62.0*	i	i	i
